Among the data in PMC10552104 (ACS Omega, 2023) are IC50 values, retold here.

Format in all cases: cell-based
For assay [1], the system named is B16 melanoma cancer cell line. Kind of assay: MTT cytotoxicity assay, B16. Particulars: Mus musculus, B16, 24 h, read-out: IC50 B16. The gist of the method: (§1)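 IC50 values in μM, reported as mean ± S.D. from the table footnote; the same footnote covers the three cancer lines and the normal CHO–K1 line. The full series of test compounds was screened on each line.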
Background: Tetrazolium dyes change colour on reduction, which living cells bring about.

Assay [2] concerns HepG2 hepatocellular carcinoma cells. In words: MTT cytotoxicity assay, HepG2. Particulars: Homo sapiens, HepG2, 24 h, read-out: IC50 HepG2. In a few lines:
as §1

The subject of assay [3] is DU145 prostate cancer cell line. In words: MTT cytotoxicity assay, DU145. The settings on record: Homo sapiens, DU-145, 24 h, read-out: IC50 DU145. The gist of the method: as §1

Regarding `c1ccc(C(c2c[nH]c3ccccc23)c2c[nH]c3ccccc23)cc1` [1a, 3,3′-(Phenylmethylene)bis(1H-indole)], the IC50 in assay [1] came to 9.88 ± 1.19 µM; in assay [2], 4.62 ± 0.03 µM; in assay [3] it was 5.24 ± 0.67 µM.

Consider `COc1ccc2[nH]cc(C(c3ccc(C)cc3)c3c[nH]c4ccc(OC)cc34)c2c1` [1c, 3,3′-(p-Tolylmethylene)bis(5-methoxy-1H-indole)], for which the IC50 in assay [1] is 36 ± 1.09 µM; in assay [2] it was 5.47 ± 0.56 µM; in assay [3], 2.02 ± 0.74 µM.

For the compound `COc1ccc(C(c2c[nH]c3ccc(C#N)cc23)c2c[nH]c3ccc(C#N)cc23)cc1` [1g, 3,3′-((4-Methoxyphenyl)methylene)bis(1H-indole-5-carbonitrile)], the IC50 in assay [1] amounted to 9.82 ± 0.52 µM; in assay [2], 6.33 ± 1.8 µM; in assay [3] it was 8.13 ± 0.77 µM.

For `COc1ccc(C(c2c(-c3ccccc3)[nH]c3ccccc23)c2c(-c3ccccc3)[nH]c3ccccc23)cc1OC` [1i, 3,3′-((3,4-Dimethoxyphenyl)methylene)bis(2-phenyl-1H-indole)], the IC50 in assay [1] came out at 15.9 ± 0.25 µM; in assay [2] it was 7.43 ± 1.6 µM; in assay [3], 10.3 ± 0.87 µM.

On to `O=[N+]([O-])c1ccc(C(c2c[nH]c3ccccc23)c2c[nH]c3ccccc23)cc1` [1k, 3,3′((4-Nitrophenyl)methylene)bis(1H-indole)], for which the IC50 in assay [1] was 29.2 ± 2.38 µM; in assay [2], 5.28 ± 0.24 µM; in assay [3], 1.09 ± 0.92 µM.

With `c1ccc2c(C(c3c[nH]c4ccccc34)c3c[nH]c4ccccc34)cccc2c1` [1m, 3,3′-(Naphthalen-1-ylmethylene)bis(1H-indole)], the IC50 in assay [1] turned out to be 9.49 ± 1.97 µM; in assay [2] it was 7.54 ± 1.19 µM; in assay [3], 8.18 ± 0.74 µM.

Regarding `c1ccc2c(C(c3c[nH]c4ccccc34)c3c[nH]c4ccccc34)c3ccccc3cc2c1` [1n, 3,3′-(Anthracen-9-ylmethylene)bis(1H-indole)], the results for the concentration for half-maximal inhibition (IC50) in assay [1], in assay [2] and in assay [3] were 13.6 ± 0.92 µM, 11.9 ± 0.1 µM and 6.87 ± 1.06 µM, respectively.

As to `c1coc(C(c2c[nH]c3ccccc23)c2c[nH]c3ccccc23)c1` [1o, 3,3′-(Furan-2-ylmethylene)bis(1H-indole)], the IC50 in assay [1] was found to be 16.1 ± 0.79 µM; in assay [2], 5.87 ± 0.3 µM; in assay [3] it was 60.8 ± 1.24 µM.

In the case of `Brc1ccc2[nH]cc(C(c3ccco3)c3c[nH]c4ccc(Br)cc34)c2c1` [1p, 3,3′-(Furan-2-ylmethylene)bis(5-bromo-1H-indole)], the IC50 in assay [1] was 19.7 ± 0.87 µM; in assay [2] it was 11.4 ± 1.37 µM; in assay [3], 19.4 ± 0.88 µM.

In the case of `c1ccc(-c2[nH]c3ccccc3c2C(c2ccco2)c2c(-c3ccccc3)[nH]c3ccccc23)cc1` [1q, 3,3′-(Furan-2-ylmethylene)bis(2-phenyl-1H-indole)], the IC50 in assay [1] came out at 23.5 ± 7 µM; in assay [2] it was 5 ± 0.01 µM; in assay [3], 39.5 ± 1.02 µM.

For `Cc1[nH]c2ccccc2c1C(c1cccs1)c1c(C)[nH]c2ccccc12` [1r, 3,3′-(Thiophen-2-ylmethylene)bis(2-methyl-1H-indole)], the IC50 is 15.7 ± 2.1 µM in assay [1], 5.82 ± 0.5 µM in assay [2] and 21.2 ± 2.01 µM in assay [3].

`COc1cc(C(c2c[nH]c3ccccc23)c2c[nH]c3ccccc23)cc(OC)c1O` [1s, 4-(Di(1H-indol-3-yl)methyl)-2,6-dimethoxyphenol]: the IC50 in assay [1] was determined as 7.02 ± 0.32 µM; in assay [2], 7.01 ± 0.53 µM; in assay [3], 22.6 ± 0.98 µM.

As for `COc1ccc(C(c2c[nH]c3ccccc23)c2c[nH]c3ccccc23)cc1OC` [1t, 3,3′-((3,4-Dimethoxyphenyl)methylene)bis(1H-indole)], the IC50 in assay [1] worked out at 8.14 ± 1.45 µM; in assay [2], 8.12 ± 0.87 µM; in assay [3] it was 12.2 ± 0.96 µM.

With `COc1cccc2c1C(=O)c1c(O)c3c(c(O)c1C2=O)C[C@@](O)(C(=O)CO)C[C@@H]3O[C@H]1C[C@H](N)[C@H](O)[C@H](C)O1` [doxorubicin, reference compound], the results for the IC50 in assay [1], in assay [2] and in assay [3] were 0.8 ± 0.12 µM, 0.6 ± 0.12 µM and 0.7 ± 0.13 µM, respectively.

The term IC50 denotes the concentration that inhibits the measured activity by half.
